Read-outs that look alike come from different tables or passages of the source.

One assay has as its target SUV39H1 (Homo sapiens, UniProt O43463). Briefly: BPS Bioscience assay, SUV39H1. It is filed as biochemical.
Assay [1] deals with H3K9me2 at EGFP provirus and MAGEA2 promoter in mES cells. Briefly: ChIP of H3K9me2 in mES cells. It is filed as cell-based, mouse. The following applies: 500 nM for 3 or 7 d.
The subject of a further assay is M1, M2 and M4. Briefly: M1, M2 and M4 functional assays. It is filed as cell-based.
For the next assay, the system named is J1 mES cells. Briefly: SSEA1 pluripotency marker immunostaining, flow cytometry. It is filed as cell-based, mouse. The conditions noted are these: 100 nM.
Assay [2] deals with 45 targets, including 36 GPCRs. The experiment in a line: NIMH Psychoactive Drug Screen Program Selectivity Panel. The following applies: at 1 μM. It is filed as binding.
The next assay deals with EZH2 (Homo sapiens, UniProt Q15910). The experiment in a line: BPS Bioscience assay, EZH2. It is filed as biochemical.
In another assay the target is JMJD2E (Homo sapiens, UniProt B2RXH2). Briefly: Alphascreen assay, JMJD2E. It is filed as biochemical.
The next assay has as its target adrenergic α1A receptor (Rattus norvegicus, UniProt P43140). Briefly: Ricerca Selectivity Panel, adrenergic α1A. It is filed as binding.
The subject of assay [3] is H3K9me2 levels in breast, prostate, colon carcinomas and normal fibroblast cells. The experiment in a line: H3K9me2 in-cell western, tumor and normal cell lines. It is filed as cell-based, human.
Another assay deals with SUV39H2 (Homo sapiens, UniProt Q9H5I1). The experiment in a line: SAHH-coupled assay, SUV39H2. It is filed as biochemical. In a few lines: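 A fluorescence-based coupled assay used S-adenosyl-L-homocysteine hydrolase to follow conversion of cofactor SAM to SAH by the methyltransferase. IC50 values are the average of at least two separate experiments.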
The mark [4] stands for this setting: assay results from BPS Bioscience.

Chain of SUV39H2 (Q9H5I1 whole entry, species assumed): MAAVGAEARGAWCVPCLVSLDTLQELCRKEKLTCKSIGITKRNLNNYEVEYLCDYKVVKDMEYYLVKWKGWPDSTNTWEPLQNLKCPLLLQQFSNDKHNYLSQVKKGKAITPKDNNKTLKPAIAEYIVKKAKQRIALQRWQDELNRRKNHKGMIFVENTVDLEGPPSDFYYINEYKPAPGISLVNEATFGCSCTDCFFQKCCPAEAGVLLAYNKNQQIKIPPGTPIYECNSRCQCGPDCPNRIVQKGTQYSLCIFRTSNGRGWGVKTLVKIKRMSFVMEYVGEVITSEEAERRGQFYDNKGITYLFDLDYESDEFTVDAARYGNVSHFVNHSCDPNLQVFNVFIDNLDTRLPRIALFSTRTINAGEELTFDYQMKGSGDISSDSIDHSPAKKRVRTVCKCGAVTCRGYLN
Chain of SUV39H1 (O43463 whole entry, species assumed): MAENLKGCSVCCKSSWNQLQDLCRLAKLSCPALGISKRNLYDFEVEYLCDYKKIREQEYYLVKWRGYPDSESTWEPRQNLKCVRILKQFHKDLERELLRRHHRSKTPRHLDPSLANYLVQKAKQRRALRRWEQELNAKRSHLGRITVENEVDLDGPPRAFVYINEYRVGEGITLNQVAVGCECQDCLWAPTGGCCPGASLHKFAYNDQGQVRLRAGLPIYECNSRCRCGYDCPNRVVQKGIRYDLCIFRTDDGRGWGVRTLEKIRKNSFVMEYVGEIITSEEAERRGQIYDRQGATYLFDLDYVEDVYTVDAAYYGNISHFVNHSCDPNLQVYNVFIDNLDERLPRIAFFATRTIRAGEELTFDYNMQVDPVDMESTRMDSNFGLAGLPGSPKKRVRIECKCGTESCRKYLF
Chain of EZH2 (Q15910 whole entry, species assumed): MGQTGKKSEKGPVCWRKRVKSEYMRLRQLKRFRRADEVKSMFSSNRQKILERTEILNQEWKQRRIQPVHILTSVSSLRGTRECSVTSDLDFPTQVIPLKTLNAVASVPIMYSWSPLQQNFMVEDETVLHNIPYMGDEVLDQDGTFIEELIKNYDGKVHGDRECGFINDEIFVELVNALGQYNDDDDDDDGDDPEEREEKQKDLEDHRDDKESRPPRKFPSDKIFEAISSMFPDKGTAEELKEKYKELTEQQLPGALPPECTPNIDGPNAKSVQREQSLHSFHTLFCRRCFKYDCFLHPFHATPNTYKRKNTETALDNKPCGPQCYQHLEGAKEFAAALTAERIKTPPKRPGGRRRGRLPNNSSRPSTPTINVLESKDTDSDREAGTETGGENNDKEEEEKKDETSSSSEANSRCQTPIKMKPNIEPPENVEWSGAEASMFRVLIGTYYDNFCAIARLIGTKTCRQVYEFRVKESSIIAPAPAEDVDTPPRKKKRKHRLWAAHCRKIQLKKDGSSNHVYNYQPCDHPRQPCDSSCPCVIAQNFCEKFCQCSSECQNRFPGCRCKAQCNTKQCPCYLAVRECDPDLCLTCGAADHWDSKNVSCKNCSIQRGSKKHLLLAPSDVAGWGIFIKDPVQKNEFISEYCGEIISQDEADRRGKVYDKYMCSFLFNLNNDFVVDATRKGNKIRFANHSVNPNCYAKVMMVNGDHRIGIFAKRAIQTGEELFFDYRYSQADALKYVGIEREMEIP
Chain of EZH2 (O75530 whole entry partner, species assumed): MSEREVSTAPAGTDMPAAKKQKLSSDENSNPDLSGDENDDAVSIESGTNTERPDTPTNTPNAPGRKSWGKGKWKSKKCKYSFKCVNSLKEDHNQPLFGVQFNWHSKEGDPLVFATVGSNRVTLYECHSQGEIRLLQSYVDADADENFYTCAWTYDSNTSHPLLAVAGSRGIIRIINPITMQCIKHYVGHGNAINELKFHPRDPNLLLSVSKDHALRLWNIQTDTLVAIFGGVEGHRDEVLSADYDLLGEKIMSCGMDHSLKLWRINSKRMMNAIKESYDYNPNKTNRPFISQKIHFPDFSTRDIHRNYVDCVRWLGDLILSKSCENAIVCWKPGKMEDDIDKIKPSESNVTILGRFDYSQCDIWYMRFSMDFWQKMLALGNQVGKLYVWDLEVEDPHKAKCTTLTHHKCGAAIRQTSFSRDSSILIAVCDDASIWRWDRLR
Chain of EZH2 (Q15022 whole entry partner, species assumed): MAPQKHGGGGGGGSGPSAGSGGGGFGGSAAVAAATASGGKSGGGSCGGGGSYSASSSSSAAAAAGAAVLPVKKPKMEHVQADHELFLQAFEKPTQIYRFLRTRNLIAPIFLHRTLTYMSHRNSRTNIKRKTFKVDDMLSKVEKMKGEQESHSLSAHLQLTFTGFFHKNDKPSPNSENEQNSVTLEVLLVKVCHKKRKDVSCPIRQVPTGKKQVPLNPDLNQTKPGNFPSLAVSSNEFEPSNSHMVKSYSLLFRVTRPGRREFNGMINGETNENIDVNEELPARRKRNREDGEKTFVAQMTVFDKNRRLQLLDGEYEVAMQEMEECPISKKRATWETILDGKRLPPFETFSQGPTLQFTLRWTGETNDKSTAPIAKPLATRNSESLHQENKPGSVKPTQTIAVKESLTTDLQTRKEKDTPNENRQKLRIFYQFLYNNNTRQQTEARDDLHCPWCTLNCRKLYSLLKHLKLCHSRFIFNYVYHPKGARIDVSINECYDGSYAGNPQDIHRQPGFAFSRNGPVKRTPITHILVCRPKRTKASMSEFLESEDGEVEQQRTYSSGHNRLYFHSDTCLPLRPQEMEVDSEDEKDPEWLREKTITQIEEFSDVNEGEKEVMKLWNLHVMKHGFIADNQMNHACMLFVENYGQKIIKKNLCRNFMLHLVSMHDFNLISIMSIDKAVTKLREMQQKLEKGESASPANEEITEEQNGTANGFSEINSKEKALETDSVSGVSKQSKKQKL
Chain of EZH2 (Q09028 whole entry partner, species assumed): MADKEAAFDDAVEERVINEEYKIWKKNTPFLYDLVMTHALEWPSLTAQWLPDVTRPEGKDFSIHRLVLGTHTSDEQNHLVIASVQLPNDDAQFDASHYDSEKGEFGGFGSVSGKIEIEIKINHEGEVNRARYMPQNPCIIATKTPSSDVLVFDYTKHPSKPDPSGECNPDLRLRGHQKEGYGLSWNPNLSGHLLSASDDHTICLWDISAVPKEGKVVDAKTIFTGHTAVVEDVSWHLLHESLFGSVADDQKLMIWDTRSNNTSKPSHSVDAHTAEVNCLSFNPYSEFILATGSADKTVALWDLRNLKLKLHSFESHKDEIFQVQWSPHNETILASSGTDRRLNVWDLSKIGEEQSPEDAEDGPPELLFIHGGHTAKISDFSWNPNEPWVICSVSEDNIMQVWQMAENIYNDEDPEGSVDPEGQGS
Chain of EZH2 (Q6ZN18 whole entry partner, species assumed): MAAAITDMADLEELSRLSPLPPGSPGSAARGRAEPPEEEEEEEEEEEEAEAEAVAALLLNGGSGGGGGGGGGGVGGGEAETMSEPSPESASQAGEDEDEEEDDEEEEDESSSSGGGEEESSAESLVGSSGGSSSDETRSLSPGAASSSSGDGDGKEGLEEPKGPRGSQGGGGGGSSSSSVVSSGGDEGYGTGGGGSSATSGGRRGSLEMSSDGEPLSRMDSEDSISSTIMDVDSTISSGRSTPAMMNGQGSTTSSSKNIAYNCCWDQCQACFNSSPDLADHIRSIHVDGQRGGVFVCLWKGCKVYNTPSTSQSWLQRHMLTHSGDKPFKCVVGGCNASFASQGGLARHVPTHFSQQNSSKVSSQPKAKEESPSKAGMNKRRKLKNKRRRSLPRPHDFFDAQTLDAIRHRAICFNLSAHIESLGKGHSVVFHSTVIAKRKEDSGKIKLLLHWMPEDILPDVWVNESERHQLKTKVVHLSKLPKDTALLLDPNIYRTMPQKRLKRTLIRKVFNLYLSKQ
Chain of JMJD2E (B2RXH2 whole entry): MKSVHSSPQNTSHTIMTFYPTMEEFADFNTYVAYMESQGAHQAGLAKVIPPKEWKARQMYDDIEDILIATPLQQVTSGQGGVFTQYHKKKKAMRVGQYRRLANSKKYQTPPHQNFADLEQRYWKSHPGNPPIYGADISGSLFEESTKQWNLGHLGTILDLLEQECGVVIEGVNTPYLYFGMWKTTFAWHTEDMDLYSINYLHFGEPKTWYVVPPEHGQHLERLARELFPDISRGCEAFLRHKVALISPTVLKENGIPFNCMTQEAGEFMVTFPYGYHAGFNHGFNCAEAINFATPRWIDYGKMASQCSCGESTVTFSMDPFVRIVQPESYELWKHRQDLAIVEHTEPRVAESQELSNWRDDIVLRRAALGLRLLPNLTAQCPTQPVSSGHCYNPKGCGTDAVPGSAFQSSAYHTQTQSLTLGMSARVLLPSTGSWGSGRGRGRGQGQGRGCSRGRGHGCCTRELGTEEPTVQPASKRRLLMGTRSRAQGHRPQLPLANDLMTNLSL
Chain of adrenergic α1A receptor (P43140 whole entry): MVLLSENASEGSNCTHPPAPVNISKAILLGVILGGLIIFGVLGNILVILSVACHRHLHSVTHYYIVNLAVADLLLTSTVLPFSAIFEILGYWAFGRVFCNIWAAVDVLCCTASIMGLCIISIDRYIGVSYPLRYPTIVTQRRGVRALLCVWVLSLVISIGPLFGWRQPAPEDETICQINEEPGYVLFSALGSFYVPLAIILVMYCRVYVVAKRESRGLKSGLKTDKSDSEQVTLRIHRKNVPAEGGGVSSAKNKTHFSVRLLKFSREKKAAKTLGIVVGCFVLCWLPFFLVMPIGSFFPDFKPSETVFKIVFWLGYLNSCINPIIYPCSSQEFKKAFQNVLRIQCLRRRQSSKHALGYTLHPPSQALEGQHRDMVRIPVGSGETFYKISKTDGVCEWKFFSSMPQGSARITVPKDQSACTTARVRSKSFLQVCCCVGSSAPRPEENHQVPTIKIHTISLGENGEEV

On to `COc1cc2c(NC3CCN(C(C)C)CC3)nc(C3CCCCC3)nc2cc1OCCCN1CCCC1` [UNC0638], for which the IC50 against SUV39H1 was greater than 10 µM; against SUV39H1 (setting [4]), “inactive”; at EZH2, greater than 10 µM; against EZH2 (setting [4]) it was “inactive”; on JMJD2E it was 4.5 µM; in assay [3] (Homo sapiens, Fibroblast, read-out: potency in reducing H3K9me2 levels), 0.048 to 0.238 µM. For the same compound, the IC50 on SUV39H2 is greater than 10 µM; at SUV39H2 (SAHH-coupled assay), “inactive”. For the same compound, the “H3K9me2 at EGFP provirus and MAGEA2 promoter (ChIP)” value in assay [1] is “decreased H3K9me2 at both targets by day 3”. Also, in the assay on M1, M2 and M4, the agonist activity entry was “no agonist activity”. In addition, the “SSEA1+ cells” value with J1 mES cells is 97%. Also, the inhibition in assay [2] (against 6 targets in the panel) is reported as greater than 50%; in assay [2] (against 39 targets in the panel) it was less than 50%. The compound further yielded an inhibition at 1 µM on adrenergic α1A receptor of 90%. Further, the “reduction of H3K9me2 levels” value in assay [3] (at 250 nM, variety of cell lines) is listed as 60–80%.
